In ChEMBL document CHEMBL1143066, “Characterization and optimization of selective, nonpeptidic inhibitors of cathepsin S with an unprecedented binding mode” (J Med Chem, 2007):

Legend:
Cathepsin K = biological target: T1, Cathepsin K (Homo sapiens, UniProt P43235); assay: Inhibition of cathepsin K
T1 sequence (P43235 whole entry): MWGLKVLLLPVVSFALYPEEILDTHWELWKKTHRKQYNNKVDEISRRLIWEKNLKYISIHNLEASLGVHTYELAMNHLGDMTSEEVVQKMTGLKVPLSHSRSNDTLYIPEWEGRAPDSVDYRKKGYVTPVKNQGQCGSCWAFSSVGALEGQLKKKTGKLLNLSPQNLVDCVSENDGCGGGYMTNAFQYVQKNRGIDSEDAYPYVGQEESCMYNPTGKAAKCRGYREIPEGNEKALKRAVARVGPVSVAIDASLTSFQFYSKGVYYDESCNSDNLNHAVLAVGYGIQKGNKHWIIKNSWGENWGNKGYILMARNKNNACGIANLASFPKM
Procedure, shortened: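 Cathepsin K at 10 nM, preincubated 5 min at 37 °C with DMSO-delivered inhibitor in pH 6.1 sodium phosphate buffer with NaCl, DTT, EDTA, Tween-20. Then 2.5 µM Cbz-Phe-Arg-AMC; AMC release monitored for 5 min (ex 355/em 450 nm). Duplicates at five inhibitor concentrations giving 10–90% inhibition. K_i = IC50 − E_t/2, with IC50 from V_i/V_o versus concentration.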

Cathepsin B = Cathepsin B (Homo sapiens, UniProt P07858); assay: Inhibition of cathepsin B
Procedure, shortened: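 Cathepsin B (2 nM) in pH 6.1 phosphate/NaCl/DTT/EDTA/Tween-20 buffer, preincubated with inhibitor (in DMSO) for 5 min at 37 °C. Cbz-Phe-Arg-AMC 2.5 µM then added and AMC followed for 5 min (ex 355/em 450 nm). Five inhibitor levels spanning 10–90% inhibition, in duplicate. IC50 from V_i/V_o plots, converted as K_i = IC50 − E_t/2.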

Cathepsin S = Cathepsin S (Homo sapiens, UniProt P25774); assay: Inhibition of cathepsin S
Cathepsin S, sequence (P25774 whole entry): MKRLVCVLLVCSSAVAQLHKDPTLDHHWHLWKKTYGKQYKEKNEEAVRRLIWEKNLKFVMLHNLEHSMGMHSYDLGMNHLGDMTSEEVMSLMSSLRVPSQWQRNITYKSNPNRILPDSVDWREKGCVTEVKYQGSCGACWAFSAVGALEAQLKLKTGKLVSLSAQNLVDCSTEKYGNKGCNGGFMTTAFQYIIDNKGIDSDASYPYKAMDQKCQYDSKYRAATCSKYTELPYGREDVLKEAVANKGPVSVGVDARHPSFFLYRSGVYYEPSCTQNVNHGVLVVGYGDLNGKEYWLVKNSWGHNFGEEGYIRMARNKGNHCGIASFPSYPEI
Procedure, shortened: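 Cathepsin S 0.7 nM with inhibitor (added in DMSO), 5 min at 37 °C in pH 6.1 phosphate buffer containing NaCl, DTT, EDTA and Tween-20. IC50 from V_i/V_o plot, converted to K_i via IC50 − E_t/2.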

Procathepsin L = Procathepsin L (Homo sapiens, UniProt P07711); assay: Inhibition of cathepsin L
Procathepsin L, sequence (P07711 whole entry): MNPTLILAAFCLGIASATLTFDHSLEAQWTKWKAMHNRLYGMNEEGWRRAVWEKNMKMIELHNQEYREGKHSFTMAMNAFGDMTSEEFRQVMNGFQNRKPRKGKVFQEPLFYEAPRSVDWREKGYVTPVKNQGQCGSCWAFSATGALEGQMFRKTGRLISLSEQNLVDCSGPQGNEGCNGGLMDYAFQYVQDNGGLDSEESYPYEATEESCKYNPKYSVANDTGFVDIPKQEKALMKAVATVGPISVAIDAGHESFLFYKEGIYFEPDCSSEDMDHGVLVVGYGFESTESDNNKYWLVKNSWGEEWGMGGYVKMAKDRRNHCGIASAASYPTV

Compound	Ki (Cathepsin K)	Ki (Cathepsin B)	Ki (Cathepsin S)	Ki (Procathepsin L)
O=CCOc1ccccc1-c1ccc(F)c(F)c1F	1.51 µM	> 15 µM	–	–
CC(C)Cc1ccc(-c2ccccc2OCC=O)c(F)c1F	1.24 µM	> 15 µM	0.0096 µM	> 15 µM
CCCc1ccc(-c2ccccc2OCC=O)c(F)c1F	1.28 µM	> 15 µM	0.0487 µM	–
